Many of the other results were omitted from the sample, so hits are more common in it than they were.
Cardio protect: modulators protecting cardiomyocytes from myocardial damage | H9c2 cardiomyocytes, H2O2 injury protection, ATPLite, 2 h | 360,000 tested, 0.63% active | protection from H2O2 cell death, % at 20 µM;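 active means compounds giving at least 50% protection of heart cells from peroxide-induced death in the single-dose screen, raw or plate-pattern-corrected value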
CHOP UPR activ: activators of apoptotic arm of unfolded protein response (CHOP); 330,000 tested, 0.34% active; CHO-CHOP luciferase reporter, UPR activation, luminescence; percent of tunicamycin response over DMSO baseline; activation, % at 10 µM;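 active means at 10 µM dose, activation of 40% or more, normalized to positive control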
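Test system: CHO-CHOP cells, stable luciferase reporter of PERK-eIF2a-CHOP signalling | Quantity: 500 CHO-CHOP cells per well | Buffer or medium: F12 plus 10% serum | Compound dosing: 10 µM single point, 0.5% DMSO | Schedule: 6 h compound treatment, 37 °C | Signal: Luciferase luminescence | Control set: Tunicamycin high control, DMSO low control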
XBP1 UPR activ: activators of adaptive arm of unfolded protein response (XBP1); CHO-XBP1 luciferase reporter, IRE1-XBP1 UPR activation, luminescence; percent of tunicamycin response, DMSO as zero; activation, % at 20 µM; 330,000 tested, 0.33% active; AID 463104;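 active means versus positive control, 20 µM dose yields 30% or more activation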
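Assay system: IRE1-XBP1 luciferase reporter CHO line. Input: 1000 cells/well. Buffer or medium: F12 with 10% serum. Doses: 20 µM, 1% DMSO. Times: overnight seeding at 37 °C, 6 h compound treatment at 37 °C. Technique: Steady-Glo luciferase glow luminescence, 10 min after reagent addition.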
hiPSC survival: enhancers of human iPSC single-cell survival; hiPSC single-cell survival, ATPlite luminescence; 100% = ROCK inhibitor wells, 0% = DMSO; survival enhancement, % at 20 µM; 360,000 tested, 0.044% active; in the data active means survival enhancement above about 18%;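 further: cells exposed to compounds for 16 hours before the ATP read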
CHOP inhibitor: CHOP inhibition in unfolded protein response | inhibition, % at 10 µM | 220,000 tested, 3.8% active | CHO-K1 CHOP-promoter luciferase, tunicamycin-induced, 15-18 h;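 active means compounds that reduced the stress-induced luciferase reporter signal by more than about 70% of percent inhibition, limit read from the data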
Numbers stand for hits; n = inactive; x = no result shown.

SMILES | Cardio protect | CHOP UPR activ | XBP1 UPR activ | hiPSC survival | CHOP inhibitor
CSc1nc(N)c(C#N)c(-c2ccc(Cl)cc2)c1C#N | n | n | n | n | n
O=C(Nc1cccc(OC(F)(F)F)c1)C1Cc2c(-c3ccccc3Oc3ccccc3)ccnc2O1 (stereo not given) | n | x | x | n | x
Oc1c(C(c2cccs2)N2CCN(c3ccccc3)CC2)ccc2cccnc12 (stereo not given) | x | 87 | n | x | 99
C=CC(N)CCC(=O)O (stereo not given) | x | x | x | x | 91
COc1ccc(OC)c(/C=N/Nc2nncn2/N=C/c2cc(OC)ccc2OC)c1 | 80.9 | n | n | n | n
O=c1cc(O)c2c(=O)n(C3CCCCC3)c3ccccc3c2o1 | n | n | n | n | 72
CCS/C(N)=N/N=C/c1cc(C)ccc1O | n | n | n | n | n
COc1ccc(/C=C(\C#N)C(=O)c2c(C)[nH]c3ccccc23)cc1OC | 54 | n | n | n | n
COc1cc(-c2cc(O)c(-c3ccc4ccccc4n3)c(=O)[nH]2)cc(OC)c1OC | 62.3 | x | x | n | x
COn1c(-c2ccc(Cl)cc2)nc2ccc(Cl)cc21 | n | n | n | n | 74.1
CCOc1ccccc1-c1nc(-c2cc3ccc(C)cc3[nH]c2=O)no1 | n | n | n | n | 72
Cc1cc(C)cc(Nc2cc(=O)n(C3CCCCC3)c(=O)[nH]2)c1 | n | n | n | n | 87.0
O=C(Nc1ccc2nc(-c3cccs3)c(-c3cccs3)nc2c1)NC1CC1 | n | n | n | n | 91.7
CCCNC(=O)c1ccc2c(=O)c(O)c(-c3cccc(Br)c3)[nH]c2c1 | 54 | n | n | n | n
Cc1ccc(NC(=O)c2ccc(Cl)c(S(=O)(=O)Nc3c(C)n(C)n(-c4ccccc4)c3=O)c2)cc1Cl | n | n | n | n | x
Cc1ccc(-c2nnc(NC3CCCC3)s2)cc1 | n | n | n | n | x
COc1ccc2o/c(=N/NC(=O)c3cccs3)c(C(N)=O)cc2c1 | 54 | n | n | n | n
COc1ccc(/C=N/NC(=O)c2ccc(COc3cccc4cccnc34)cc2)cc1O | n | n | n | n | n
O=C(CSc1nnc(-c2cccnc2)n1Cc1ccco1)c1ccccc1 | 50.3 | n | n | n | n
O=C(c1cc2nc(-c3ccc(F)cc3)cc(C(F)(F)F)n2n1)N1CCCCC1c1cccnc1 (stereo not given) | n | n | n | n | 72.9
O=c1[nH]c2ccccc2nc1-c1ccccc1 | n | n | n | n | n
Cc1[nH]c2ccccc2c1/C=C/c1nc2ccccc2c(=O)[nH]1 | n | n | n | n | 75.5
CCc1ccc2c(c1)C1(C(=O)N2)N2CCCC2C(C(=O)c2ccc3ccccc3c2)C12C(=O)Nc1ccccc12 (stereo not given) | n | n | n | n | 105.8
COc1cccc(/C=N/NC(=O)CSc2ccccc2C)c1OC | n | n | n | n | n
C=CCn1c(SCC(=O)NCCCC)nc2scc(-c3ccco3)c2c1=O | n | n | n | n | 93.4
SMILES | Cardio protect | CHOP UPR activ | XBP1 UPR activ | hiPSC survival | CHOP inhibitor
Nc1ccccc1Nc1cc(-c2ccccc2)nn1-c1cccc(Cl)c1 | n | n | n | n | 90
Cc1cccc(Oc2cnn(C(C)(C)C)c(=O)c2Cl)c1 | n | n | n | n | 71.2
CCOc1ccc(NS(=O)(=O)c2ccc(NC(=S)NC(=O)CC(C)C)cc2)cc1 | n | n | n | n | 92.0
COc1ccc(CCNc2nc(-c3cccnc3)nc3ccccc23)cc1OC | 50.7 | n | n | n | x
Cc1cc(C(=O)N/N=C\c2cc(C(C)(C)C)ccc2O)n[nH]1 | 61.5 | n | n | n | x
Cc1ccc(-c2nc(N)s[n+]2-c2ccccc2)cc1 | n | x | x | n | n
COc1c(Br)cc(/C=N/n2c(-c3ccccc3)n[nH]c2=S)c(O)c1Br | 64 | n | n | n | x
Cc1ccc(Nc2c(-c3ccccn3)nc3cc(C)ccn23)cc1 | n | n | n | n | 76
CC1C(=O)N(Cc2cn(CCC3OCCO3)nn2)CCS(=O)(=O)N1Cc1ccc(-c2ccc(Cl)c(Cl)c2)cc1 (stereo not given) | n | x | x | n | x
CCCCCn1c(N)c(-c2nc3ccccc3o2)c2c([N+](=O)[O-])nn(C)c(=O)c21 | n | x | x | n | n
Cc1ccc(S(=O)(=O)N2CCC(C(=O)OCC(=O)N3C(C)CCCC3C)CC2)cc1C (stereo not given) | n | x | x | n | x
COc1ccc(NC(=S)Nc2cc(C)[nH]n2)cc1Cl | n | n | n | n | n
COc1ccc2c3c(ccc2c1)C(=O)/C(=C/O)CC3 | n | x | x | n | x
Cc1cc(C(=O)COC(=O)c2ccccc2Br)c(C)n1CC1CCCO1 (stereo not given) | n | n | n | n | 76.8
COC(=O)Cn1cc(C#N)c2ccccc21 | n | n | n | n | n
Cc1cc(C(=O)Nc2ccc3c(c2)CCC3)ccc1[N+](=O)[O-] | n | n | n | n | x
COc1cc(/C=C/c2cccc[n+]2C)ccc1OCC(=O)Nc1ccccc1C | n | n | n | n | x
CC(C)(C)C1CCC(OC(=O)c2ccncc2)CC1 (stereo not given) | n | n | n | n | 74.3
COc1ccc(/C=C/C(=O)Nc2ccc(C)c(S(=O)(=O)N3CCOCC3)c2)cc1 | n | n | n | n | x
COc1ccccc1N1CCN(c2ccc(-c3ccccc3)nn2)CC1 | n | n | n | n | 79
O=c1[nH]nc(CNc2ccc(C(F)(F)F)cc2)c2ccccc12 | 68.7 | n | n | n | n
COCCN1C(=O)COc2ccccc2C1C(=O)NC1CCCC1 (stereo not given) | x | x | x | n | x
O=c1ccc2c(OCCCCc3ccccc3)c3ccoc3cc2o1 | x | x | x | x | n
CNC(=O)C[C@@H]1C(=O)N(C2CCCCC2)CC1(C)C | n | x | x | n | x
COC(=O)c1sccc1NC(=S)N1CCC(C)CC1 | n | n | n | n | n
SMILES | Cardio protect | CHOP UPR activ | XBP1 UPR activ | hiPSC survival | CHOP inhibitor
COC1=NC(=C(c2ccccc2)c2ccccc2)OC1=O | n | x | x | n | x
CCOC(=O)NC(=O)/C(N=Nc1cc(C)cc(C)c1)=C(\C)O | n | n | n | n | n
COC(=O)[C@H](CCSC)NC(=O)Cn1cnc(C(=O)Nc2ccc(C)c(C)c2)n1 | n | n | n | n | x
Cc1cccc(C)c1NC(=O)CSc1nc(C)c(CC(=O)c2ccc(Br)cc2)c(C)c1C#N | n | n | n | n | 90.7
Cc1noc(C)c1S(=O)(=O)N(C)C[C@@H]1OCc2cnnn2CCCC(=O)N([C@@H](C)CO)C[C@H]1C | n | x | x | n | x
CCCCCCc1nc2ccccc2c(=O)n1NC(=O)c1c(O)c2cccc3c2n(c1=O)CCC3 | x | x | x | x | 85

Source: PubChem BioAssay (several laboratories)
